# MrgX1 allo act = positive allosteric modulators of MrgX1, primary screen, HEK293 cells, Fluo-4 calcium flux | Mas-related G-protein coupled receptor member X1 (Homo sapiens), Q96LB2 | 310,000 tested, 0.63% active | FDSS; active compounds read high | B-score at 10 µM;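 active means plate-corrected calcium response at least 3 library SD above typical, normal starting fluorescence, not activating the receptor alone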;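 further: compound read alongside a low EC10 to EC30 dose of BAM8-22 agonist; peak minus trough fluorescence over baseline measured at the second addition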
# Target sequence (Q96LB2 whole entry, looked up): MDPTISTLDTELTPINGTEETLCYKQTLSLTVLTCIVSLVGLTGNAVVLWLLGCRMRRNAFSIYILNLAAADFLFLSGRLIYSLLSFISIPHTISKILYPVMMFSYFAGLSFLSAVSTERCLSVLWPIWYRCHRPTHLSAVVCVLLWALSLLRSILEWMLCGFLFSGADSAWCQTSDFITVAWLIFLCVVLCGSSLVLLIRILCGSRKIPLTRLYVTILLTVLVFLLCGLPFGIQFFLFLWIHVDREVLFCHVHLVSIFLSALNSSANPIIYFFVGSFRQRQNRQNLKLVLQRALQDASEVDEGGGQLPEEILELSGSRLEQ
# RGS4 inh = RGS4 inhibitors, primary screen, cell-based, HEK293 M3R inducible RGS4, calcium flux | Fluo-4 calcium flux; active compounds read high; triggered by carbachol at its EC20 | B-score at 10 µM | 310,000 tested, 0.45% active;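 active means B-score, a plate-corrected calcium signal, over three deviations above library mean, with baseline fluorescence within five deviations of library mean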;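 further: RGS4 expression induced by doxycycline in cells with stable M3 receptor; B-score is computed from the integrated fluorescence ratio over baseline after carbachol; higher B-score means a larger calcium signal and so more RGS4 inhibition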
# Target sequence (P49798 whole entry, looked up): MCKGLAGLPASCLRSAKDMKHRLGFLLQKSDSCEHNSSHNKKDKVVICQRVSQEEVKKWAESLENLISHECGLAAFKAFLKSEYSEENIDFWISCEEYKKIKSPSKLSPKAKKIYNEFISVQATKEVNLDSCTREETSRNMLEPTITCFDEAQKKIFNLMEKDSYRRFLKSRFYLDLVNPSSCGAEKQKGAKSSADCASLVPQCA
# RGS4 pot = RGS4 potentiators or activators, primary screen, cell-based, HEK293 M3R inducible RGS4, calcium flux | 310,000 tested, 0.92% active | AID 463111, 2010 | B-score at 10 µM | carbachol calcium flux Fluo4; active compounds read low;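 active means B-score of the integrated calcium signal more than 4 SD below the library mean, with starting fluorescence not abnormally high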;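 further: negative B-score means reduced calcium response which marks RGS4 activation or potentiation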
#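 Assay system: Inducible-RGS4 HEK293 cells carrying M3 receptor | Schedule: Compound preincubation 20 min at room temperature before agonist | Signal: Kinetic calcium fluorescence imaging with Fluo4-AM dye, 2 µM | Read-out basis: B score from integrated fluorescence ratio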
# MrgX1 antag = antagonists of human MrgX1 receptor, primary screen, HEK293 cells, Fluo-4 calcium flux; BAM8-22 antagonism; active compounds read low; B-score at 10 µM; 310,000 tested, 1.3% active; AID 588676, 2011;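 active means calcium-response B-score plate-corrected more than 3 library SD below zero, starting fluorescence within 5 deviations, no agonist response on first addition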;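 further: peak minus trough fluorescence over baseline after final BAM8-22 challenge near maximal dose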
# MrgX1 agonist = agonists of human MrgX1 receptor, primary screen, HEK293 cells, Fluo-4 calcium flux | 310,000 tested, 0.44% active | AID 588627, 2011 | B-score at 10 µM | Fluo-4 calcium fluorescence, agonist mode; active compounds read high | Mas-related G-protein coupled receptor member X1 (Homo sapiens), Q96LB2;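 active means calcium response B-score plate-corrected fluorescence ratio at least 3 library SD, with starting fluorescence B-score inside 5 SD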
#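 Assay system: MrgX1-expressing HEK293 cells / Amount: fifteen thousand cells per well / Doses: test compound in the initial addition of three / Timing: cells plated overnight, dye loaded 0.5 h 37 °C, 0.5 h room temperature / Technique: kinetic calcium dye fluorescence, Fluo-4 NW / Control set: positive and negative controls per plate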
# Hits are given with their value; - = inactive; . = not tested or not shown; ! = not confirmed by another sample. An excerpt weighted towards active compounds, which were near 3.5% of everything screened.
SMILES,MrgX1 allo act,RGS4 inh,RGS4 pot,MrgX1 antag,MrgX1 agonist
CCN(CC(=O)NCc1ccc(F)cc1)C(=O)CN1CCN(c2ccc(OC)cc2)CC1,-,-,-,-,-
CCOC(=O)/C(C#N)=C/c1c[nH]c2ccccc12,-,-,-,-,-
Cc1noc(C)c1C(=O)OC(C)C(=O)Nc1ccc(S(=O)(=O)NC(C)C)cc1 (centres undefined),-,-,-,-,-
COc1ccc(N=C2S/C(=C\c3ccc(Cl)c([N+](=O)[O-])c3)C(=O)N2CCN(C)C)cc1,-,13,-,-,-
COc1cccc(/C=C/C(=O)OCC(=O)c2ccc3c(c2)NC(=O)CO3)c1OC,11,-,-,-,-
COc1ccccc1-c1cn[nH]c1-c1ccc(OCC(=O)NN)cc1O,-,-,-,-,-
Cc1cccc(-n2c(C)cc(/C=N/n3cnnc3)c2C)c1,-,-,-7.32,-,-
COc1ccc(CCNC(=O)Cn2c(=O)n(CCCC(=O)NCc3ccco3)c(=O)c3sccc32)cc1OC,6.44,-,-,-,-
C[N+]1(C)CCCC(OC(=O)C(O)(c2ccccc2)c2ccccc2)C1 (centres undefined),-,-,-11,-,-
Cn1nc(C(=O)NCCOc2ccccc2)c2ccccc2c1=O,10,-,-,-,-
CCN(CC)c1ccc(/C=C2/C(=O)ON=C2C)cc1,-,-,-,-,56.7
C#CCOCCOCCOCCNc1nc(N2CCN(C(=O)CCCCCCCCCCNC(=O)[C@H](CCCCN)n3cc(CCO)nn3)CC2)nc(N2CCN(C(=O)CCCCCCCCCCNC(=O)[C@H](CCCN=C(N)N)n3cc(C[C@@H](C)CC)nn3)CC2)n1,-,.,.,-,153
COc1ccc(CN=Cc2[nH]c3ccc(Br)c(Cl)c3c2O)cc1,-,-,-,-,37
COc1cccc(Oc2cc(NN3CCCCC3)c([N+](=O)[O-])cc2[N+](=O)[O-])c1OC,-,-,-9.1,-,-
Cc1cc(C)cc(-n2c(C)cc(/C=N/NC(=O)c3cccc([N+](=O)[O-])c3C)c2C)c1,-,-,-7.3,-,-
COc1cc2c(cc1OC)-c1cc(NC3CCCCCC3)nc(=O)n1CC2,-,-,-,-6.19,-
COc1cccc([C@@H]2CC=C(C(=O)O)[C@H](c3ccccc3F)N2S(=O)(=O)c2ccc(C)cc2)c1,8.3,.,.,-,-
CCN(CCn1cccn1)C(=O)CC1C(=O)NCCN1Cc1ccc(F)cc1 (centres undefined),-,-,-,-,29
CCCc1cc(C(=O)Nc2cccc3ccccc23)n(C)n1,-,-,-,-,-
C/C(=N\NC(=O)c1ccc(Cn2cc([N+](=O)[O-])cn2)o1)c1cccc(NC(=O)C(C)C)c1,-,-,-,-5.62,-
COc1ccc(/C=C2/SC(=S)N(CCC(=O)O)C2=O)cc1,-,-,-,-,31.3
Cc1ccc(C)c(NC(=S)NC(NC(=O)N(C)C)C(Cl)(Cl)Cl)c1 (centres undefined),-,-,-,-,-
CCOC(=O)N1CCN(C(=O)c2ccc(OC(C)=O)cc2)CC1,-,-,-,-,-
O=C(NNC(=S)NC(=O)c1ccccc1Cl)c1cccc([N+](=O)[O-])c1,-,-,-,-,103
Cc1ccc(-c2c(C#N)c(N)nc3c2CCCCC3)o1,-,-,-,-,-
SMILES,MrgX1 allo act,RGS4 inh,RGS4 pot,MrgX1 antag,MrgX1 agonist
O=C1S/C(=C\c2ccc(N3CCOCC3)o2)C(=O)N1c1ccccc1,-,-,-7.6,-,-
CCN(CC)CCNC(=O)c1ccc(NC(=O)c2ccccc2-c2ccc(C(F)(F)F)cc2)cc1,-,-,-9.5,-,-
O=C(NNC(=O)c1ccc(-c2ccccc2)cc1)Nc1ccc(F)cc1F,-,-,-,-,-
COc1ccc(N2CCN(C(=O)Cc3ccc(S(=O)(=O)N4CCOCC4)s3)CC2)cc1,-,-,-,-,-
O=C(Nc1ccc(C2=NCCN2)cc1)c1ccc(Cl)c(C(=O)Nc2ccc(C3=NCCN3)cc2)c1,-,-,-,-,-
CC(=O)NC1C(=O)N(CCN2CCOCC2)c2ccc(C)cc21 (centres undefined),-,-,-,-6.1,-
O=C1COc2ccc(S(=O)(=O)NCCc3ccccc3)cc2N1,-,-,-,-,-
COc1ccc(OC)c(NC(=O)c2sc3nc(Cc4ccccc4)cc(C(F)(F)F)c3c2N)c1,-,-,-,-,-
CCOC(=O)Nc1ccc2c(c1)N(C(=O)CCN(CC)CC)c1ccccc1S2=O (centres undefined),-,-,-,-,30.4
CCOc1ccc(-n2nc3c(Cl)nnc(C)c3c2C)cc1,-,-,-,-,-
COc1ccc(-c2nn(-c3ccccc3)cc2/C=C2/SC(=S)N(CCC(=O)O)C2=O)c(C)c1,-,-,-7.69,-,-
Cc1nc2ccccc2c2c1CC(C(C)(Cl)Br)O2 (centres undefined),-,-,-,-,-
Cn1c(=O)c([N+](=O)[O-])c(N2CCN(Cc3ccc4c(c3)OCO4)CC2)c2ccccc21,-,-,-7.3,-,-
COc1cc(/C=C2\SC(=S)N(NC(=O)c3cccnc3)C2=O)ccc1O,-,-,-,-6.72,-
Cc1ccccc1-c1nnn(CC(=O)Nc2ccc3c(c2)OCO3)n1,-,-,-,-,-
COc1ccc(NC(=O)C(=O)NCCC2CCCCN2S(=O)(=O)c2ccc(F)cc2)cc1 (centres undefined),-,-,-,-,-
O=[N+]([O-])c1ccc(N/N=C/c2sc(N3CCOCC3)nc2-c2ccccc2)c(S(=O)(=O)Nc2ccc(Cl)cc2)c1,.,-,-7.5,.,.
CCCOc1cccc(-c2cc(-c3n[nH]c(=S)n3CC)c3ccccc3n2)c1,-,-,-8.5,-,-
Cc1[nH][nH]c(=O)c1C=NCc1cccc(C(F)(F)F)c1,-,-,-,-,-
Cc1ccc(S(=O)(=O)c2nc(S(=O)(=O)c3ccccc3)sc2N2CCN(C)CC2)cc1,-,-,-,-,-
Cc1nc2c(C)cccn2c1/C(O)=C1\C(=O)C(=O)N(CCN(C)C)C1c1ccncc1 (centres undefined),-,-,-,-,-
COc1ccc(-n2c(-c3ccc(Br)cc3)c[n+]3c2CCC3)cc1,-,-,-7.2,-,-
COc1ccc(-n2c3c(c(=O)[nH]c2=O)C(NC(C)=O)(C(F)(F)F)C(=O)N3)cc1 (centres undefined),-,-,-,-,-
CC(=O)NS(=O)(=O)c1cccnc1Nc1ccc(Cl)cc1,-,-,-,-,-
CCC(C)(C)n1nnnc1CN1CCN(C(c2ccccc2)c2ccccc2)CC1,-,-,-7.5,-,-
SMILES,MrgX1 allo act,RGS4 inh,RGS4 pot,MrgX1 antag,MrgX1 agonist
CCOC(=O)C1=C(COCCN)NC(C)=C(C(=O)OC)C1c1ccccc1Cl (centres undefined),-,-,-,-,27.1!
C=CCOc1ccc(/C=C2\SC(=S)N(NS(=O)(=O)c3ccc(C)cc3)C2=O)cc1,-,-,-7,-,-
COc1cccc(/C=C/c2ccc3cccc(O)c3n2)c1OC,-,-,-7.4,-,-
Cc1ccc(S(=O)(=O)Nc2ccc(Br)cc2/C=N/n2cnnc2)cc1,-,-,-,-,-
COc1cc(C(=O)Nc2nnc(C(F)(F)F)s2)c([N+](=O)[O-])cc1OC,-,-,-,-6.42,-
O=C(NCCc1ccc(Cl)cc1)c1ccc(S(=O)(=O)N2CCCC2)cc1,-,-,-,-,-

# Source: PubChem (Johns Hopkins Ion Channel Center)
